Legend:
Conditions in all cases: stereoisomer not certain
[1] = molecular target: T1, UniProt Q8VGU3
T1 sequence (whole entry): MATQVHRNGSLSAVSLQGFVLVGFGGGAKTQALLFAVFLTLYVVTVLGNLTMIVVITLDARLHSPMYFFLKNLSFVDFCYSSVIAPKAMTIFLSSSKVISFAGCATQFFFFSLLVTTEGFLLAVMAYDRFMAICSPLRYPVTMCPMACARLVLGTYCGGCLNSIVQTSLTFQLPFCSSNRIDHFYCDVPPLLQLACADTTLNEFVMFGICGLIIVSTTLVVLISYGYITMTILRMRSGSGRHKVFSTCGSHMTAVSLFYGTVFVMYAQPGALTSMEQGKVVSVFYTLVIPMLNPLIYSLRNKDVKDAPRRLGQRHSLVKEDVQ
Procedure, shortened: (§1)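 Transient luciferase assays in mammalian cell lines were common, though methods varied by source. The values come from published papers and their supplementary material, with extra details from the original authors when needed. Responsive refers to a measured signal the original authors judged statistically different from baseline, and non-responsive (inactive) to the remainder.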

[2] = molecular target: T2, UniProt Q8VGV7
T2 sequence (whole entry): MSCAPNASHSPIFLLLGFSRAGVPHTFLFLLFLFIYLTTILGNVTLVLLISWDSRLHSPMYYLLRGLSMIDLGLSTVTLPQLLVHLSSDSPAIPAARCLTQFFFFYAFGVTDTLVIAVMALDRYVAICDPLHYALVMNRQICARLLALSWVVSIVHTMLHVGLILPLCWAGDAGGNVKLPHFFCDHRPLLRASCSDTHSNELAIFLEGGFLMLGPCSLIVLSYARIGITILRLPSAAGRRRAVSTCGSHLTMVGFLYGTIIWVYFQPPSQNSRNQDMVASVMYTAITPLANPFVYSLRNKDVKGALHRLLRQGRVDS
Procedure, shortened: as §1

[3] = molecular target: T3, UniProt Q8VGX3
T3 sequence (whole entry): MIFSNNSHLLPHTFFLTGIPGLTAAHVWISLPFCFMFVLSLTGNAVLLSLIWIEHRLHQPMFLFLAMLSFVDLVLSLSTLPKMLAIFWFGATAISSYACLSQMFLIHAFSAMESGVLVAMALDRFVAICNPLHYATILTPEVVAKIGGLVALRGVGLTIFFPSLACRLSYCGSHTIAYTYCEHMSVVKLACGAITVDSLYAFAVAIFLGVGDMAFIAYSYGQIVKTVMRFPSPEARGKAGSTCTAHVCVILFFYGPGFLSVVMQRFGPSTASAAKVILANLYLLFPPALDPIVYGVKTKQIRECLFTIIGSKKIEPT
Procedure, shortened: as §1

[4] = molecular target: T4, UniProt Q8VGX5
T4 sequence (whole entry): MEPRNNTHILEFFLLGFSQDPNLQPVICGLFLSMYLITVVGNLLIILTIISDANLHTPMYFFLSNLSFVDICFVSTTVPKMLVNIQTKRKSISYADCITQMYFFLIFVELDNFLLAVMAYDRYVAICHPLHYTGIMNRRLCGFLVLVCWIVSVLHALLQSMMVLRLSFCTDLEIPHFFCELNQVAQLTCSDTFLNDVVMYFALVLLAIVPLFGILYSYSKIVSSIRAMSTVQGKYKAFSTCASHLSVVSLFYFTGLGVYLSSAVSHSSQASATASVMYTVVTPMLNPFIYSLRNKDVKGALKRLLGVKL
Procedure, shortened: as §1

[5] = molecular target: T5, UniProt Q8VGW5
T5 sequence (whole entry): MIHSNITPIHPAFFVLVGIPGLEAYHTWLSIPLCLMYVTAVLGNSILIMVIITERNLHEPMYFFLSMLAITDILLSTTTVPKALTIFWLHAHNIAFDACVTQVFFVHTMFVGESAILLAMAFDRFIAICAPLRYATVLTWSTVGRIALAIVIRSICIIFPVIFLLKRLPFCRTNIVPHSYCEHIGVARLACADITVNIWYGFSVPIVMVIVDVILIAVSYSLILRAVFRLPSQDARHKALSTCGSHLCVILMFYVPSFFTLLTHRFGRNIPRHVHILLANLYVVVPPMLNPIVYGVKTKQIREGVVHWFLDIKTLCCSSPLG
Procedure, shortened: as §1

Measured: odorant receptor agonist call

CC(=O)OCCc1ccccc1
active: [2]
inactive: [1] | [3] | [4]

COc1nccnc1C(C)C
not listed: [5]
inactive: all other assays above

CCc1ccc(O)cc1
not listed: [5]
inactive: all other assays above

CCc1ncc(C)nc1CC
not listed: [5]
inactive: all other assays above

CCCCCCCCCC=CC=O
not listed: [5]
inactive: all other assays above

C=CC(=C)CCC=C(C)CCC=C(C)C
not listed: [5]
inactive: all other assays above

Cc1occc1SSc1ccoc1C
not listed: [5]
inactive: all other assays above

CCc1nccnc1CC
not listed: [5]
inactive: all other assays above

CCCCCCCCCCOC(C)=O
not listed: [5]
inactive: all other assays above

Cc1ccc(C(C)C)cc1
not listed: [5]
inactive: all other assays above

CC(C)=C1CCC(C)CC1=O (stereo not drawn)
active: [4]
inactive: [1] | [2] | [3]

CCCCCCC(C)O (stereo not drawn)
not listed: [5]
inactive: all other assays above

CC(=O)OC1(C)CCC23CC1C(C)(C)C2CCC3C (stereo not drawn)
active: [1]
inactive: [2] | [3] | [4]

Cc1ccc2c(c1)OCC(=O)CO2
not listed: [5]
inactive: all other assays above

CCCCCCC(=O)OCCCC
not listed: [5]
inactive: all other assays above

CC=C(C)C=O
not listed: [5]
inactive: all other assays above

CC(CC=O)CCCC(C)(C)O (stereo not drawn)
not listed: [5]
inactive: all other assays above

CCC(C)c1nccnc1OC (stereo not drawn)
inactive: [1] | [2] | [3]
active: [4]

O=C(O)CCCCCCCCC(=O)O
not listed: [5]
inactive: all other assays above

COC(OC)c1ccccc1
not listed: [5]
inactive: all other assays above

C=C(CC)CCCC(C)(C)O
not listed: [5]
inactive: all other assays above

CCCCCCCCC=CC=O
not listed: [5]
inactive: all other assays above

C1CCOC1
not listed: [5]
inactive: all other assays above

C=CC(=O)CCCCC
not listed: [5]
inactive: all other assays above

O=C(O)C1CCC1
not listed: [5]
inactive: all other assays above

CC=CC(=O)C1=C(C)CCCC1(C)C
active: [4]
inactive: [1] | [2] | [3]

O=C(O)CCCCCBr
not listed: [5]
inactive: all other assays above

CCCO
not listed: [5]
inactive: all other assays above

CCSCC
not listed: [5]
inactive: all other assays above

CCCCCCC=CC=O
not listed: [5]
inactive: all other assays above

CC1CCC(C(C)C)C(=O)C1 (stereo not drawn)
not listed: [5]
inactive: all other assays above

CCC(C)O (stereo not drawn)
not listed: [5]
inactive: all other assays above

CCCCOC(=O)CCC
inactive: [5]

CC=Cc1ccc(OC)cc1
not listed: [5]
inactive: all other assays above

O=C(OCc1ccccc1)c1ccccc1O
not listed: [5]
inactive: all other assays above

COc1ccccc1
not listed: [5]
inactive: all other assays above

CCC=CCCCCC=O
not listed: [5]
inactive: all other assays above

CCCCCCCCOC=O
not listed: [5]
inactive: all other assays above

CSSCc1ccco1
not listed: [5]
inactive: all other assays above

CCCC(C)C(=O)OCC (stereo not drawn)
not listed: [5]
inactive: all other assays above

C=C(C)C1CCC(C)C(O)C1 (stereo not drawn)
inactive: [1] | [2] | [3]
active: [4]

CNc1ccccc1C(=O)OC
inactive: [1] | [2] | [3]
active: [4]

CCOC(=O)C(C)CC (stereo not drawn)
not listed: [5]
inactive: all other assays above

CSSSC
not listed: [5]
inactive: all other assays above

— the M2OR odorant receptor database
